From paper PMC11867109 (Chemical Science, 2025)
No end group written: not given here.

Tests used:
[1] = tested on: human red blood cells; assay: Hemolysis assay; assay type: cell-based; settings: hRBC, at 64 μg mL^−1 peptide; mean ± SD
Summary of the method: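 Human red blood cells exposed to two-fold serial dilutions of test peptide, with 4096 µg mL⁻¹ as the assay's upper concentration limit. HC10 is interpolated continuously from the dilution series. Values are means of three independent experiments, each with at least two technical duplicates, with standard deviation.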

[2] = Helicity and helical rigidity by circular dichroism; assay type: physicochemical; settings: ratio between molar ellipticity in 15% TFE and in 100% TFE

For GLFDIIKKIAESF-NH2 [Aurein 1.2], the hemolysis [1] was 37.2 ± 1.8% and the “Helical rigidity % ± SD” value [2] was 102 ± 2%.
